In ChEMBL document CHEMBL1671684, “In vitro resistance profile of the hepatitis C virus NS3/4A protease inhibitor TMC435” (Antimicrob Agents Chemother, 2010):

What follows are molecules tested on Hepatitis C virus (assay: Antiviral activity against Hepatitis C virus subtype 1b expressing WT NS3 infected in HuH7 cells after 48 hrs by luciferase reporter assay). Settings: genotype 1b, Huh-7, 48 h.
Format: functional, organism-based, Hepacivirus hominis
In short: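 Huh7-lunet cells were electroporated with 10 μg wild-type genotype 1b subgenomic replicon RNA (clone ET; luciferase reporter; E1202G, T1280I, K1846T). They were seeded at 4,000 cells/well over a nine-point compound dilution series. After 48 h at 37°C, 5% CO2, luciferase reagent was added 1:1, followed by 10–20 min in the dark and a luminescence read. EC50 is the median of individual-experiment EC50s.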

SMILES | EC50
CCC[C@H](NC(=O)[C@@H]1[C@H]2CCC[C@H]2CN1C(=O)[C@@H](NC(=O)[C@@H](NC(=O)c1cnccn1)C1CCCCC1)C(C)(C)C)C(=O)C(=O)NC1CC1 [TELAPREVIR] | 150 nM

What follows are molecules tested on Hepatitis C virus (assay: Antiviral activity against Hepatitis C virus subtype 1b expressing NS3 V36M mutant infected in HuH7 cells after 48 hrs by luciferase reporter assay). Settings: genotype 1b, Huh-7, 48 h.
Format: functional, organism-based, Hepacivirus hominis
In short: (§1)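 Genotype 1b con1 subgenomic bicistronic replicon (clone ET) with luciferase reporter and adaptive mutations E1202G, T1280I, K1846T, carrying site-directed NS3 single or double mutations. 10 μg wild-type or mutant replicon RNA electroporated into Huh7-lunet cells, seeded 4,000 cells/well over a nine-point inhibitor dilution series, 48 h at 37°C, 5% CO2, then luminescence read. EC50 taken as median of individual experiments; fold change relative to parental replicon EC50.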

SMILES | EC50
CCC[C@H](NC(=O)[C@@H]1[C@H]2CCC[C@H]2CN1C(=O)[C@@H](NC(=O)[C@@H](NC(=O)c1cnccn1)C1CCCCC1)C(C)(C)C)C(=O)C(=O)NC1CC1 [TELAPREVIR] | 886 nM

What follows are molecules tested on Hepatitis C virus (assay: Antiviral activity against Hepatitis C virus subtype 1b expressing NS3 Q80K mutant infected in HuH7 cells after 48 hrs by luciferase reporter assay). Settings: genotype 1b, Huh-7, 48 h.
Format: functional, organism-based, Hepacivirus hominis
In short: as §1

SMILES | EC50
CCC[C@H](NC(=O)[C@@H]1[C@H]2CCC[C@H]2CN1C(=O)[C@@H](NC(=O)[C@@H](NC(=O)c1cnccn1)C1CCCCC1)C(C)(C)C)C(=O)C(=O)NC1CC1 [TELAPREVIR] | 147 nM

What follows are molecules tested on Hepatitis C virus (assay: Antiviral activity against Hepatitis C virus subtype 1b expressing NS3 R109K mutant infected in HuH7 cells after 48 hrs by luciferase reporter assay). Settings: genotype 1b, Huh-7, 48 h.
Format: functional, organism-based, Hepacivirus hominis
In short: as §1

SMILES | EC50
CCC[C@H](NC(=O)[C@@H]1[C@H]2CCC[C@H]2CN1C(=O)[C@@H](NC(=O)[C@@H](NC(=O)c1cnccn1)C1CCCCC1)C(C)(C)C)C(=O)C(=O)NC1CC1 [TELAPREVIR] | 66 nM

The molecules below were run on Hepatitis C virus (assay: Antiviral activity against Hepatitis C virus subtype 1b expressing NS3 R155M mutant infected in HuH7 cells after 48 hrs by luciferase reporter assay). Settings: genotype 1b, Huh-7, 48 h.
Format: functional, organism-based, Hepacivirus hominis
In short: as §1

SMILES | EC50
CCC[C@H](NC(=O)[C@@H]1[C@H]2CCC[C@H]2CN1C(=O)[C@@H](NC(=O)[C@@H](NC(=O)c1cnccn1)C1CCCCC1)C(C)(C)C)C(=O)C(=O)NC1CC1 [TELAPREVIR] | 4110 nM

These molecules were tested on Hepatitis C virus (assay: Antiviral activity against Hepatitis C virus subtype 1b expressing NS3 R155K mutant infected in HuH7 cells after 48 hrs by luciferase reporter assay). Settings: genotype 1b, Huh-7, 48 h.
Format: functional, organism-based, Hepacivirus hominis
In short: as §1

SMILES | EC50
CCC[C@H](NC(=O)[C@@H]1[C@H]2CCC[C@H]2CN1C(=O)[C@@H](NC(=O)[C@@H](NC(=O)c1cnccn1)C1CCCCC1)C(C)(C)C)C(=O)C(=O)NC1CC1 [TELAPREVIR] | 1470 nM

What follows are molecules tested on Hepatitis C virus (assay: Antiviral activity against Hepatitis C virus subtype 1b expressing NS3 A156S mutant infected in HuH7 cells after 48 hrs by luciferase reporter assay). Settings: genotype 1b, Huh-7, 48 h.
Format: functional, organism-based, Hepacivirus hominis
In short: as §1

SMILES | EC50
CCC[C@H](NC(=O)[C@@H]1[C@H]2CCC[C@H]2CN1C(=O)[C@@H](NC(=O)[C@@H](NC(=O)c1cnccn1)C1CCCCC1)C(C)(C)C)C(=O)C(=O)NC1CC1 [TELAPREVIR] | 3110 nM

What follows are molecules tested on Hepatitis C virus (assay: Antiviral activity against Hepatitis C virus subtype 1b expressing NS3 A156G mutant infected in HuH7 cells after 48 hrs by luciferase reporter assay). Settings: genotype 1b, Huh-7, 48 h.
Format: functional, organism-based, Hepacivirus hominis
In short: as §1

SMILES | EC50
CCC[C@H](NC(=O)[C@@H]1[C@H]2CCC[C@H]2CN1C(=O)[C@@H](NC(=O)[C@@H](NC(=O)c1cnccn1)C1CCCCC1)C(C)(C)C)C(=O)C(=O)NC1CC1 [TELAPREVIR] | 58 nM

Each molecule was assayed on Hepatitis C virus (assay: Antiviral activity against Hepatitis C virus subtype 1b expressing NS3 A156T mutant infected in HuH7 cells after 48 hrs by luciferase reporter assay). Settings: genotype 1b, Huh-7, 48 h.
Format: functional, organism-based, Hepacivirus hominis
In short: as §1

SMILES | EC50
CCC[C@H](NC(=O)[C@@H]1[C@H]2CCC[C@H]2CN1C(=O)[C@@H](NC(=O)[C@@H](NC(=O)c1cnccn1)C1CCCCC1)C(C)(C)C)C(=O)C(=O)NC1CC1 [TELAPREVIR] | 20300 nM

These molecules were tested on Hepatitis C virus (assay: Antiviral activity against Hepatitis C virus subtype 1b expressing NS3 D168T mutant infected in HuH7 cells after 48 hrs by luciferase reporter assay). Settings: genotype 1b, Huh-7, 48 h.
Format: functional, organism-based, Hepacivirus hominis
In short: as §1

SMILES | EC50
CCC[C@H](NC(=O)[C@@H]1[C@H]2CCC[C@H]2CN1C(=O)[C@@H](NC(=O)[C@@H](NC(=O)c1cnccn1)C1CCCCC1)C(C)(C)C)C(=O)C(=O)NC1CC1 [TELAPREVIR] | 181 nM

What follows are molecules tested on Hepatitis C virus (assay: Ratio of EC50 for Hepatitis C virus subtype 1b expressing NS3 V36 M mutant to EC50 for Hepatitis C virus subtype 1b expressing WT NS3 infected in HuH7 cells after 48 hrs by luciferase reporter assay). Settings: not given.
Format: functional, Hepacivirus hominis, genotype 1b, Huh-7
In short: (§2)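 Transient replicon assay: site-directed single or multiple NS3 mutations engineered into genotype 1b (con1, clone ET) subgenomic bicistronic replicon with luciferase reporter and adaptive mutations E1202G, T1280I, K1846T. Huh7-lunet cells electroporated with 10 μg wild-type or mutant replicon RNA, seeded 4,000 cells/well with nine-point inhibitor dilution; 48 h, 37°C, 5% CO2; luminescence read-out. EC50 as median of individual experiments; fold change versus parental replicon EC50.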

SMILES | Ratio EC50
CCC[C@H](NC(=O)[C@@H]1[C@H]2CCC[C@H]2CN1C(=O)[C@@H](NC(=O)[C@@H](NC(=O)c1cnccn1)C1CCCCC1)C(C)(C)C)C(=O)C(=O)NC1CC1 [TELAPREVIR] | 10

What follows are molecules tested on Hepatitis C virus (assay: Ratio of EC50 for Hepatitis C virus subtype 1b expressing NS3 F43S mutant to EC50 for Hepatitis C virus subtype 1b expressing WT NS3 infected in HuH7 cells after 48 hrs by luciferase reporter assay). Settings: not given.
Format: functional, Hepacivirus hominis, genotype 1b, Huh-7
In short: as §2

SMILES | Ratio EC50
CCC[C@H](NC(=O)[C@@H]1[C@H]2CCC[C@H]2CN1C(=O)[C@@H](NC(=O)[C@@H](NC(=O)c1cnccn1)C1CCCCC1)C(C)(C)C)C(=O)C(=O)NC1CC1 [TELAPREVIR] | 6.1

Each molecule was assayed on Hepatitis C virus (assay: Ratio of EC50 for Hepatitis C virus subtype 1b expressing NS3 R155M mutant to EC50 for Hepatitis C virus subtype 1b expressing WT NS3 infected in HuH7 cells after 48 hrs by luciferase reporter assay). Settings: not given.
Format: functional, Hepacivirus hominis, genotype 1b, Huh-7
In short: as §2

SMILES | Ratio EC50
CCC[C@H](NC(=O)[C@@H]1[C@H]2CCC[C@H]2CN1C(=O)[C@@H](NC(=O)[C@@H](NC(=O)c1cnccn1)C1CCCCC1)C(C)(C)C)C(=O)C(=O)NC1CC1 [TELAPREVIR] | 14

The molecules below were run on Hepatitis C virus (assay: Ratio of EC50 for Hepatitis C virus subtype 1b expressing NS3 R155T mutant to EC50 for Hepatitis C virus subtype 1b expressing WT NS3 infected in HuH7 cells after 48 hrs by luciferase reporter assay). Settings: not given.
Format: functional, Hepacivirus hominis, genotype 1b, Huh-7
In short: as §2

SMILES | Ratio EC50
CCC[C@H](NC(=O)[C@@H]1[C@H]2CCC[C@H]2CN1C(=O)[C@@H](NC(=O)[C@@H](NC(=O)c1cnccn1)C1CCCCC1)C(C)(C)C)C(=O)C(=O)NC1CC1 [TELAPREVIR] | 74

The molecules below were run on Hepatitis C virus (assay: Ratio of EC50 for Hepatitis C virus subtype 1b expressing NS3 R155G mutant to EC50 for Hepatitis C virus subtype 1b expressing WT NS3 infected in HuH7 cells after 48 hrs by luciferase reporter assay). Settings: not given.
Format: functional, Hepacivirus hominis, genotype 1b, Huh-7
In short: as §2

SMILES | Ratio EC50
CCC[C@H](NC(=O)[C@@H]1[C@H]2CCC[C@H]2CN1C(=O)[C@@H](NC(=O)[C@@H](NC(=O)c1cnccn1)C1CCCCC1)C(C)(C)C)C(=O)C(=O)NC1CC1 [TELAPREVIR] | 20

What follows are molecules tested on Hepatitis C virus (assay: Ratio of EC50 for Hepatitis C virus subtype 1b expressing NS3 D168N mutant to EC50 for Hepatitis C virus subtype 1b expressing WT NS3 infected in HuH7 cells after 48 hrs by luciferase reporter assay). Settings: not given.
Format: functional, Hepacivirus hominis, genotype 1b, Huh-7
In short: as §2

SMILES | Ratio EC50
CCC[C@H](NC(=O)[C@@H]1[C@H]2CCC[C@H]2CN1C(=O)[C@@H](NC(=O)[C@@H](NC(=O)c1cnccn1)C1CCCCC1)C(C)(C)C)C(=O)C(=O)NC1CC1 [TELAPREVIR] | 1.2

What follows are molecules tested on Hepatitis C virus (assay: Ratio of EC50 for Hepatitis C virus subtype 1b expressing NS3 D168E mutant to EC50 for Hepatitis C virus subtype 1b expressing WT NS3 infected in HuH7 cells after 48 hrs by luciferase reporter assay). Settings: not given.
Format: functional, Hepacivirus hominis, genotype 1b, Huh-7
In short: as §2

SMILES | Ratio EC50
CCC[C@H](NC(=O)[C@@H]1[C@H]2CCC[C@H]2CN1C(=O)[C@@H](NC(=O)[C@@H](NC(=O)c1cnccn1)C1CCCCC1)C(C)(C)C)C(=O)C(=O)NC1CC1 [TELAPREVIR] | 0.6
